Diaph inh CS: diaphorase inhibitors and chemical oxidizers, primary screen, counter-screen for diaphorase-coupled primary assays, biochemical, uHTS, resorufin fluorescence | diaphorase resazurin-to-resorufin fluorescence, NADH, 16 min; bacterial (C. kluyveri) enzyme, not human | inhibition, % at 20 µM | actives 0.69% (n = 190,000);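 active = primary screen inhibition at 20 µM above a set limit, cut at about 50% in these data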;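 note: plate controls were DMSO with full reaction for no effect and wells lacking NADH for full effect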
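controls = No-NADH positive control and DMSO neutral control | system = Clostridium kluyveri diaphorase enzyme | timing = reaction incubation of 16 min at room temperature | signal = resorufin fluorescence 544/590 nm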
KCC2 mod: KCC2 cotransporter modulators, thallium flux, primary screen, cell-based, HEK293 KCC2, FluoZin-2 fluorescence, MLSMR | AID 1456, 2008 | actives 2.2% (n = 190,000) | B-score of Tl+ flux slope (higher = more flux/activation; lower = inhibition) at 10 µM | Solute carrier family 12 member 5 (Homo sapiens), Q9H2X9 | KCC2 cells, thallium flux FluoZin-2 fluorescence;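 active = thallium flux slope and its plate-corrected score both differing from the plate sample mean at a set confidence after two filtering rounds, in either direction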;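 note: slope of fluorescence scaled to starting intensity during 10 to 20 s after thallium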
Target sequence (Q9H2X9 whole entry, looked up): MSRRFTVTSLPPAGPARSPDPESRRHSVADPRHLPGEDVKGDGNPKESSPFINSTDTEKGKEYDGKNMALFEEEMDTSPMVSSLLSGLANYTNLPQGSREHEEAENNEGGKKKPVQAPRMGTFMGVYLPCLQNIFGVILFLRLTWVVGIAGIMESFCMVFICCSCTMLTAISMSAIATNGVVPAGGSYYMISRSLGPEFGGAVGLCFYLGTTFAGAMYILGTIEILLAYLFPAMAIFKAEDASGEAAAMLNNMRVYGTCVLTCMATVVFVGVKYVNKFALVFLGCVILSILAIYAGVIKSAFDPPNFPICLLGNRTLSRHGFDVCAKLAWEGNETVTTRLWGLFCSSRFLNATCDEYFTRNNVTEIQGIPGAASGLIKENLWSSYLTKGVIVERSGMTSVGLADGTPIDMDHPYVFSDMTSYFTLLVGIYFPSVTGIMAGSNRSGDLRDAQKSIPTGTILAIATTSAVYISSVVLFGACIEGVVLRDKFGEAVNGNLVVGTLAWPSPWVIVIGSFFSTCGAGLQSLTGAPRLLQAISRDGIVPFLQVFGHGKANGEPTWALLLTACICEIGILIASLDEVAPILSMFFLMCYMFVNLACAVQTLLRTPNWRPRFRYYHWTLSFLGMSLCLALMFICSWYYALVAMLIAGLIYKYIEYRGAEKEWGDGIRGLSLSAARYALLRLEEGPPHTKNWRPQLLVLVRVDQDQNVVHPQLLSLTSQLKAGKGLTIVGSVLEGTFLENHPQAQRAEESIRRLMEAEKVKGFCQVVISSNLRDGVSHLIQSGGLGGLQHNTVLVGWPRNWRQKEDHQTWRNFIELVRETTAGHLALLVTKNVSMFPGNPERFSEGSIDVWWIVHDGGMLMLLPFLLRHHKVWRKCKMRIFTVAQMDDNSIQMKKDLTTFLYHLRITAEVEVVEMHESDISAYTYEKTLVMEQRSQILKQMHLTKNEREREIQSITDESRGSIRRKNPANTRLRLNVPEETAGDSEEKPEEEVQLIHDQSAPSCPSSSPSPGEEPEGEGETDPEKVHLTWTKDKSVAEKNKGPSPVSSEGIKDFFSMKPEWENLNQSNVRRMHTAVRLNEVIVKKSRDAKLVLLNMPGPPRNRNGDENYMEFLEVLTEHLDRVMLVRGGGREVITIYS
ROMK primary: ROMK potassium channel modulators, primary screen, cell-based, thallium flux, MLSMR library | actives 2% (n = 130,000) | Tet-inducible ROMK, thallium flux fluorescence; actives lie on both sides | ATP-sensitive inward rectifier potassium channel 1 (Homo sapiens), P48048 | B-score at 10 µM;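 active = signal ratio slope over the read window, or its plate-corrected B-score, at least 3 SD from the plate mean, either direction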;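 note: B-score of the F/F0 ratio slope over 7 to 12 s after thallium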
WT yeast gro inh: growth inhibition of WT strain, primary screen, mitochondrial fusion inhibitor project, WT and mutant strains, chemical genetic. actives 2.1% (n = 190,000). AID 1362, 2008. inhibition, % at 10 µM. mitochondrial fusion phenotypic screen; in the data active = inhibition above about 58%; tested in S. cerevisiae
Diaphorase act: compounds boosting diaphorase resazurin reduction – biochemical, uHTS, resorufin fluorescence, counter-screen for diaphorase-coupled primary assays, primary screen; Diaphorase/resazurin coupled assay, 16 min; active compounds read high; 1 = vehicle wells, 0 = NADH-free wells; activation factor at 20 µM; actives 0.005% (n = 190,000);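 active = diaphorase activity raised at least twofold by the compound at 20 µM; inactive = activation factor below 2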
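Test system: Clostridium kluyveri diaphorase, purified enzyme. Buffer or medium: 50 mM HEPES pH 7.4 buffer plus MgCl2 and Tween 20. Also added: 0.114 mM NADH and 0.1 mM resazurin, final amounts. Dosing: compound 20 µM once, DMSO 1%. Schedule: 16 min enzyme reaction, ambient temperature. Detection: fluorescence of resorufin, 544 nm excitation, 590 nm emission.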
L major viab: Leishmania major promastigote growth inhibition, primary screen. Leishmania major promastigotes, resazurin fluorescence viability. actives 9% (n = 200,000). inhibition, % at 10 µM; in the data active = inhibition above about 50%;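 note: promastigotes grown with compound for 44 hours at 28 °C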
* = called active by the depositor; nt = no result shown. Sampled rows, rich in hits. Any-hit rate of the full collection: about 12%.

SMILES	Diaph inh CS	KCC2 mod	ROMK primary	WT yeast gro inh	Diaphorase act	L major viab
Cn1c(-c2cnn(-c3ccccc3)c2-n2cccc2)n[nH]c1=S	7.6	0.353	0.0964	10.4	0.9	-3.2
CSc1cccc(NC(=O)/C=C/c2cccc(Cl)c2)c1	13.4	-1.16	0.797	82.8*	0.9	3.1
Cc1nn(-c2ccccc2)c(Cl)c1C(=O)NCc1cccs1	-1.2	0.945	nt	6.5	1	-3.1
O=C(Nc1cc(F)cc(F)c1)c1ccc(NCCCN2CCCCCC2)c([N+](=O)[O-])c1	10.4	0.175	0.192	7.5	0.9	90.9*
CCOC(=O)C1CCN(C(=O)C23CC4CC(CC(C4)C2)C3)CC1	11.2	1.3	nt	3.8	0.9	103.7*
Cc1ccc(C2=CSC3=NS(=O)(=O)CCN23)cc1	0.0	-0.445	-0.191	-2.4	1	8.1
COc1ccc(N(CC(=O)N2CCN(c3ccccc3)CC2)S(=O)(=O)c2c(C)noc2C)cc1	22.3	nt	nt	3.8	0.8	3.2
Cc1nn(C)c(C)c1/C=N/NC(=O)CCn1nc(C)c([N+](=O)[O-])c1C	1.0	-1.81	nt	8.4	1	-3.6
COc1cc(OC)cc(-c2cc3nc4c(c(N5CCN(c6ncccn6)CC5)n3n2)CCCC4)c1	11.8	-1.37	0.0927	3.9	0.9	52.2*
CN1CCN(CCCN(Cc2ccco2)C(=S)Nc2ccc(Cl)cc2)CC1	-1.4	-0.0107	-0.246	8.9	1	1.1
Cn1cc([N+](=O)[O-])c(C(=O)Nc2nccs2)n1	16.6	-0.587	0	2.0	0.8	10.5
O=C(CNC(=O)c1ccccc1)NC1(C(=O)NC2CCCCC2)CCCCC1	3.1	0.851	-0.323	-5.1	1	-2.9
CCn1nc2cc(C(=O)NCC34CC5CC(CC(C5)C3)C4)ccc2c1OC	2.1	-0.136	0.481	-23.6	1	51.1*
CCC(=O)N1CCc2cc(Br)cc(S(=O)(=O)NCCN3CCCCC3C)c21 (centres undefined)	7.1	0.561	nt	-1.9	0.9	92.0*
O=C(O)CCN1CCOCC1	3.0	0.8	nt	-5.4	1	-0.8
CCOc1ccc(NC(=O)c2cc3cc4ccc(OC)cc4nc3o2)cc1	5.1	0.606	-0.0459	-1.4	0.9	100.1*
OC(CCCCN1CCCCC1)c1ccccc1 (centres undefined)	6.8	0.693	0.0381	2.3	0.9	53.8*
Cc1ccc2cc(CN(Cc3ccco3)C(=S)NCC3CCCO3)c(=O)[nH]c2c1C (centres undefined)	21.5	-0.476	0.798	7.9	0.8	4.3
O=C(c1ccc(S(=O)(=O)c2ccccc2Cl)c([N+](=O)[O-])c1)N1CCCCCC1	25.5	-0.281	-2.1	-7.5	0.7	97.8*
OC(c1ccccc1)C1CN(Cc2ccccc2)CCC1(O)c1ccccc1 (centres undefined)	1.1	-0.0389	-2	14.9	1	84.8*
Cc1ccc(NS(=O)(=O)c2ccc(OCC(=O)Nc3cccc([N+](=O)[O-])c3)c(C)c2)cc1	22.7	-0.048	nt	nt	0.8	100.3*
CC(C)c1ccc2[nH]c(O)c(N=NC(=O)c3cccc(S(=O)(=O)Nc4ccc(Cl)cc4)c3)c2c1	-7.9	1.4	0.0634	-3.0	1.1	-0.1
Cc1ccccc1NC(=S)N(Cc1ccco1)C(C)c1ccccn1 (centres undefined)	-0.1	0.11	0.0361	28.7	1	3.8
Cn1c(=O)cc(SCC(=O)NCCC2=CCCCC2)c2ccccc21	9.5	-1.18	-0.0119	1.7	0.9	30.7
COc1cccc(CNc2ccc(S(N)(=O)=O)cc2)c1OC	4.9	0.599	-0.105	11.2	1	-8.2
SMILES	Diaph inh CS	KCC2 mod	ROMK primary	WT yeast gro inh	Diaphorase act	L major viab
S=c1[nH]ncn1/N=C/c1ccccc1	60.3*	nt	0.0585	nt	0.4	-1.3
COc1ccccc1CNC(=O)C(CCSC)NC(=O)C1CCC(C)CC1 (centres undefined)	8.3	1.05	-1.22	0.7	0.9	2.2
CCOC(=O)CSc1nc2ccsc2c(=O)[nH]1	23.9	0.302	0.584	10.6	0.8	-3.3
CC(C)CNC(=S)N(Cc1ccco1)Cc1cc2cc3c(cc2[nH]c1=O)OCCO3	21.2	0.146	nt	-7.7	0.8	88.1*
CCc1c(C)nc(Nc2nc(C)c3cc(OC)ccc3n2)[nH]c1=O	-8.2	nt	0.477	49.2	1.1	98.4*
O=S1(=O)N=C(N/N=C/C=C/c2ccccc2)c2ccccc21	4.3	-2.65	0.88	-2.3	1	22.0
COc1ccc(/C=C2\SC(=NCc3ccccc3)N(Cc3ccccc3)C2=O)cc1OC	22.7	-0.255	nt	-6.5	0.8	1.7
CCCCNC(=O)c1ccc(N2CCC3(CC2)OCCO3)c([N+](=O)[O-])c1	13.3	3.12	0.0403	-4.1	0.9	59.5*
O=C(Nc1cccc(C(F)(F)F)c1)Nc1ccc(N2CCCC2)c(S(=O)(=O)Nc2ccccc2Cl)c1	-2.3	0.977	0.0864	-1.3	1	100.3*
CSc1nc2c(c(C(F)(F)F)n1)CC(C)CC2 (centres undefined)	3.9	0.00565	nt	4.1	1	-7.6
CCC(C)n1c(SCc2ccccc2)nc2ccsc2c1=O (centres undefined)	22.3	-4.24	0.747	64.5*	0.8	15.6
Cc1ccc(CCNC(=O)CCS(=O)(=O)c2ccc(Br)cc2)cc1	6.8	0.0127	0.0677	6.8	0.9	-3.9
COc1ccc(Nc2nc(C)c(-c3ccccc3)s2)cc1	8.8	-0.999	-0.0246	66.0*	0.9	7.8
CCn1c2ccccc2c2cc(/C=N/NC(=O)c3cccc(C)c3)ccc21	9.7	nt	0.294	73.3*	0.9	2.4
COc1ccc(-c2cnc(N)n2C)cc1	6.9	0.216	-0.0847	-16.6	0.9	0.2
COc1ccc(S(=O)(=O)NCc2ccco2)cc1N(C)S(=O)(=O)c1ccccc1	21.4	nt	nt	-1.8	0.8	59.5*
C=CCc1c(C)[nH]c(=O)[nH]c1=O	2.8	-0.0489	-0.65	-16.8	1	0.6
CC(C)(Cl)C1Cc2cc3ccc(=O)oc3cc2O1 (centres undefined)	-12.0	0.828	nt	35.9	1.1	-5.2
CCOc1cc(/C=C2/C(=N)N3OC(C)=CC3=NC2=O)ccc1OCCOc1ccccc1	11.5	-0.295	nt	-6.2	0.9	0.8

Screening data as filed in PubChem.
